Data: paper PMC3188443 (Biochemical pharmacology, 2010)
pIC50, pKd: −log10 of the molar value. Ends that are not written are not given here.

Columns and labels:
Stat3 [1] = target: T1, Stat3 (Mus musculus, UniProt P42227); experiment: Surface Plasmon Resonance analysis of binding to immobilized His-tagged Stat3; set-up: species or system murine; details: 0-5 μM peptide as analyte
Outline: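 His-tagged Stat3 expressed in E. coli BL21(DE3), purified on a Ni-ion Sepharose column, and captured on a HisCap sensor chip by injecting 50 μg/ml protein. Analytes were unphosphorylated or phosphotyrosine gp-130 heptapeptides at 0-5 μM, passed over the chip. Running buffer was 1X PBS, 0.5% DMSO. Association and dissociation rate constants were fitted, and KD was taken as their ratio.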

Stat3 [2] = target: T1, Stat3; type: binding, murine; details: 150 nM His-Stat3, unlabeled peptide
[3] = target: His-tagged murine Stat3 protein (murine) (UniProt P42227); experiment: SPR
His-tagged murine Stat3 protein (murine), sequence (P42227 whole entry): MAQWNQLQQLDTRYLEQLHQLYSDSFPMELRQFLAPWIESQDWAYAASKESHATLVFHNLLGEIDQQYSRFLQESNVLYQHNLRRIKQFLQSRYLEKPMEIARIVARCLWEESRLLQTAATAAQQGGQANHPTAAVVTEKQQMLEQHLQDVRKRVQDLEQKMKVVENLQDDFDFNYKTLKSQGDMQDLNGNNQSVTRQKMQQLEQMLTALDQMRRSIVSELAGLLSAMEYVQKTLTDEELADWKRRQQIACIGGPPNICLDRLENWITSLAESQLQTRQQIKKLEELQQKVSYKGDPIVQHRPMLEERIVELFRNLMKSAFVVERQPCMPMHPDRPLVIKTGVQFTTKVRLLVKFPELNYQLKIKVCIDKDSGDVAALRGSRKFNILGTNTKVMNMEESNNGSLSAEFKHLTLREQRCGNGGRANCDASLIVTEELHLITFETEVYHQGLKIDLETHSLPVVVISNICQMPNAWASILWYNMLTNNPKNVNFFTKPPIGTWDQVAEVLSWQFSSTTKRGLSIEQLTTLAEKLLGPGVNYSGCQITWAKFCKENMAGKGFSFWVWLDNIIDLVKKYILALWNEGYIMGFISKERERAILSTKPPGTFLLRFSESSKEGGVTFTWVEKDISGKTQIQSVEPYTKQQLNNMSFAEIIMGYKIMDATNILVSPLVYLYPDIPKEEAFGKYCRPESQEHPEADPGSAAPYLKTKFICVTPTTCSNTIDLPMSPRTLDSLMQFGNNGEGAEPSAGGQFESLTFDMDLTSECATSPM

[4] = target: His-tagged murine Stat3 protein (murine) (UniProt P42227); experiment: fluorescence polarisation

T1 sequence (P42227 whole entry): as above

Row | Substance | binding to Stat3 (SPR) (Stat3 [1]) | inhibition in the FP assay, in words (Stat3 [2]) | pKd [3] | pIC50 [4]
1 | GYLPQTV-NH2 | no significant binding | no evidence of inhibition |  | 
2 | GpYLPQTV-NH2, high affinity Stat3-binding phosphoTyr peptide derived from the IL-6R subunit gp-130 |  |  | 7.62 | 6.52
